In ChEMBL document CHEMBL5331142, “Novel 1,4-Dihydropyridines as Specific Binders and Activators of SIRT3 Impair Cell Viability and Clonogenicity and Downregulate Hypoxia-Induced Targets in Cancer Cells” (J Med Chem, 2023):
The source made the active and inactive calls. The rule behind the calls is not given here.

Legend:
MDA-MB-231 [1] = test: Downregulation of SLUG gene expression in human MDA-MB-231 cells at 50 uM incubated for 48 hrs by qRT-PCR analysis; type: functional, cell-based
Method in brief: (§1)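 MDA-MB-231 cells treated with 50 μM compound for 48 h under normoxia, DMSO vehicle control. qRT-PCR quantified by the 2(−ΔCt) method as fold of control, mean ± SEM. Three independent experiments.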

[2] = target: T1, NAD-dependent protein deacetylase sirtuin-3, mitochondrial (Homo sapiens) (UniProt Q9NTG7); test: Activation of human SIRT3 overexpressing in human MDA-MB-231 cells assessed as increase in acK122-MnSOD deacetylation level at 50 uM incubated for 4 hrs by Western blot analysis assay; type: cell-based; conditions: filed as activator
T1 sequence (whole entry): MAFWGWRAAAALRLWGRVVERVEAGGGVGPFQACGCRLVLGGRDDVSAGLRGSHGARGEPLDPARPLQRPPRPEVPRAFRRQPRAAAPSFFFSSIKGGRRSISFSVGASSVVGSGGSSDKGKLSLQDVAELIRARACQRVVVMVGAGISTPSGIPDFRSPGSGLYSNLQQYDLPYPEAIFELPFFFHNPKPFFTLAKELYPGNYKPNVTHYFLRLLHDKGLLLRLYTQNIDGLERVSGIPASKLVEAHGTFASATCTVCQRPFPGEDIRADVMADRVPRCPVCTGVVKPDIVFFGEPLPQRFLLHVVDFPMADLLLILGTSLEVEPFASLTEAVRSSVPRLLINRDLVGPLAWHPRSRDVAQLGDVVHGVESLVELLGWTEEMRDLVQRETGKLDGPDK
Method in brief: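 CAL-62 or MDA-MB-231 cells treated 4 h at 50 μM. Lysed in Tris/NaCl/EDTA/Triton buffer with protease and phosphatase inhibitors. 15 or 50 μg protein resolved by SDS-PAGE, immunoblotted for acK68- or acK122-MnSOD and total MnSOD, ECL detection. Densitometric acetyl/total ratio. SIRT3 inhibitor 3-TYP (1 μM) used as control.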

[3] = target: T1, NAD-dependent protein deacetylase sirtuin-3, mitochondrial (Homo sapiens); test: Activation of human SIRT3 overexpressing in human MDA-MB-231 cells assessed as increase in GDH activity at 50 uM incubated for 4 hrs by absorbance assay; type: cell-based; conditions: filed as activator
Method in brief: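 MDA-MB-231 cells exposed 4 h to 50 μM compound. 10^6 cells lysed in GDH assay buffer for 10 min on ice. Supernatant mixed with developer and glutamate, incubated 3 min at 37 °C, absorbance read at 450 nm with buffer blank subtracted. SIRT3-overexpressing MDA-MB-231 cells served as reference.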

MDA-MB-231 [4] = test: Downregulation of HIF1alpha expression in human MDA-MB-231 cells at 50 uM incubated for 48 hrs under hypoxia condition by Western blot analysis; type: functional, cell-based
Method in brief: (§2)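 CAL-62 or MDA-MB-231 cells made hypoxic with 200 μM CoCl2 for 24 h, then treated with 50 μM compound for 48 h with CoCl2 retained. Lysates (15 or 50 μg protein) immunoblotted for HIF-1α, EPAS-1 or CA-IX with ACTB, ECL detection. 3-TYP (1 μM) as control.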

CAL-62 [5] = test: Inhibition of clonogenicity in human CAL-62 cells at 50 uM incubated for 24 to 48 hrs under normoxia condition by crystal violet staining based assay; type: functional; conditions: time 24-48 hrs
Method in brief: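 CAL-62 cells at 80–90% confluence treated with 50 μM compound for 24 or 48 h, in normoxia or with 200 μM CoCl2 (hypoxia). 500 cells replated per 100 mm dish and grown about 7 days. Colonies fixed in 4% formaldehyde, stained with 0.5% crystal violet, and counted.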

CAL-62 [6] = test: Downregulation of HIF1alpha expression in human CAL-62 cells at 50 uM incubated for 48 hrs under hypoxia condition by Western blot analysis; type: functional, cell-based; method in brief: as §2
MDA-MB-231 [7] = test: Downregulation of SLUG gene expression in human MDA-MB-231 cells at 50 uM incubated for 48 hrs under hypoxia condition by qRT-PCR analysis; type: functional, cell-based
Method in brief: (§3)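 MDA-MB-231 cells pretreated with 200 μM CoCl2 to induce hypoxia, then exposed to 50 μM compound for 48 h with CoCl2 maintained. qRT-PCR by the 2(−ΔCt) method vs DMSO control, mean ± SEM. Four independent experiments.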

HaCaT = test: Cytotoxicity against human HaCaT cells assessed as reduction in cell viability at 10 to 25 uM incubated for 48 hrs by trypan blue exclusion assay; type: toxicity, cell-based; conditions: dose 10-25 µM
Method in brief: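 HaCaT keratinocytes in DMEM with 10% FBS, treated at 5, 10 and 25 μM for 24 and 48 h. Viability and death scored by trypan blue hemocytometer counting. Three independent experiments.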

MDA-MB-231 [8] = test: Downregulation of ZEB1 gene expression in human MDA-MB-231 cells at 50 uM incubated for 48 hrs under hypoxia condition by qRT-PCR analysis; type: functional, cell-based; method in brief: as §3
CAL-62 [9] = test: Downregulation of EPAS-1 expression in human CAL-62 cells at 50 uM incubated for 48 hrs under hypoxia condition by Western blot analysis; type: functional, cell-based; method in brief: as §2
MDA-MB-231 [10] = test: Downregulation of COL1A2 gene expression in human MDA-MB-231 cells at 50 uM incubated for 48 hrs by qRT-PCR analysis; type: functional, cell-based; method in brief: as §1
MDA-MB-231 [11] = test: Downregulation of MMP2 gene expression in human MDA-MB-231 cells at 50 uM incubated for 48 hrs by qRT-PCR analysis; type: functional, cell-based; method in brief: as §1
[12] = target: T2, NAD-dependent protein deacetylase sirtuin-3, mitochondrial (Homo sapiens, UniProt Q9NTG7); test: Binding affinity to N-terminal his-tagged human SIRT3 (114 to 380 residues) assessed as dissociation constant by SPR analysis
T2 sequence (Q9NTG7 whole entry): T1 sequence (whole entry)
Method in brief: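 SPR with SIRT3 amine-coupled to the chip (sodium acetate pH 4.0; 1500–4000 RU). Analytes diluted to 200 μM in HBSP (20 mM Hepes, 150 mM NaCl, 0.005% P20; 2% DMSO), injected at 5, 10, 20, 40, 80 μM at 30 μL/min. Dissociation after 180 s. Reference chip lacked ligand. Apparent KD by Scatchard analysis. Run twice.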

MDA-MB-231 [13] = test: Downregulation of SNAIL gene expression in human MDA-MB-231 cells at 50 uM incubated for 48 hrs by qRT-PCR analysis; type: functional, cell-based; method in brief: as §1
[14] = target: T3, NAD-dependent protein deacetylase sirtuin-2 (Homo sapiens) (UniProt Q8IXJ6); test: Activation of N-terminal his-tagged human SIRT2 (43 to 356 residues) expressed in Escherichia coli at 10 uM using p53-acK381 as substrate in presence of NAD+ by NADH oxidation-coupled enzymatic assay
T3 sequence (whole entry): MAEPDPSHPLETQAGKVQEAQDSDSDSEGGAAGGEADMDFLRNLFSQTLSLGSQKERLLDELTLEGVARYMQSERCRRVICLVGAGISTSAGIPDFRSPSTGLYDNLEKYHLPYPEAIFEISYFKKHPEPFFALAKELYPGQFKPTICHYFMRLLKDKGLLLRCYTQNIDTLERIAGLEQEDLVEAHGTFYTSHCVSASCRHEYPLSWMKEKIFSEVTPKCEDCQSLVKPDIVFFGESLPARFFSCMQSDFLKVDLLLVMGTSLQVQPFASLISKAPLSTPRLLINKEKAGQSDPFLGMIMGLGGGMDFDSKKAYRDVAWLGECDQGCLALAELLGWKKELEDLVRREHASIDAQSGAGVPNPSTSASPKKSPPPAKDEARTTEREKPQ

| Activity [2] | Activity [3] | Kd [12] [µM] | Activity [14] | Compound | Activity (MDA-MB-231 [1]) | Activity (MDA-MB-231 [4]) | inhibition at 50 µM (CAL-62 [5]) [%] | Activity (CAL-62 [6]) | Activity (MDA-MB-231 [7]) | Activity (HaCaT) | Activity (MDA-MB-231 [8]) | Activity (CAL-62 [9]) | Activity (MDA-MB-231 [10]) | Activity (MDA-MB-231 [11]) | Activity (MDA-MB-231 [13]) |
| --- | --- | --- | --- | --- | --- | --- | --- | --- | --- | --- | --- | --- | --- | --- | --- |
| Active | Active | 79 | inactive | CCOC(=O)C1=CN(C(=O)c2cc(OC)cc(OC)c2)C=C(C(=O)OCC)C1c1ccccc1 | inactive | Active | 68 | Active | Active | Non-Toxic | Active | Active | Active | Active | Active |
|  | Active |  | inactive | CCOC(=O)C1=CN(C(=O)c2ccc(OC)c(OC)c2)C=C(C(=O)OCC)C1c1ccccc1 |  | Active |  |  | Active |  | Active | Active | Active | Active | Active |
